UHRF1 binding – UHRF1 methylated DNA binding inhibitors, primary screen, counter-screen for MBD2 inhibitor project, biochemical, TR-FRET, human UHRF1, single concentration | E3 ubiquitin-protein ligase UHRF1 (Homo sapiens), Q96T88 | UHRF1 binding to methylated oligo | inhibition, % at 4.4 µM | hit rate 0.75% among 370,000; in the data active means inhibition above about 21%;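 further: UHRF1 SRA domain binding a hemimethylated CpG hairpin DNA probe; 0% = median of test compound wells and 100% = reference inhibitor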
MBD2 inh – inhibitors of MBD2 binding to methylated DNA, primary screen, biochemical, TR-FRET, DNA-binding domain, human. MBD2 binding to methylated oligonucleotide. inhibition, % at 4.4 µM. hit rate 0.31% among 370,000; in the data active means inhibition above about 13%
ASAP1 inh – inhibitors of human ASAP1 ArfGAP activity, primary screen, biochemical, fluorescence polarization | inhibition, % at 16.5 µM | hit rate 0.19% among 360,000 | ASAP1-stimulated ARF1 GTP hydrolysis, GDP FP detection | AID 624377, 2012; in the data active means inhibition above about 25%;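 further: 0% = vehicle with enzyme and substrate and 100% = no enzyme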
Target sequence (Q9ULH1 325-724 limits assumed): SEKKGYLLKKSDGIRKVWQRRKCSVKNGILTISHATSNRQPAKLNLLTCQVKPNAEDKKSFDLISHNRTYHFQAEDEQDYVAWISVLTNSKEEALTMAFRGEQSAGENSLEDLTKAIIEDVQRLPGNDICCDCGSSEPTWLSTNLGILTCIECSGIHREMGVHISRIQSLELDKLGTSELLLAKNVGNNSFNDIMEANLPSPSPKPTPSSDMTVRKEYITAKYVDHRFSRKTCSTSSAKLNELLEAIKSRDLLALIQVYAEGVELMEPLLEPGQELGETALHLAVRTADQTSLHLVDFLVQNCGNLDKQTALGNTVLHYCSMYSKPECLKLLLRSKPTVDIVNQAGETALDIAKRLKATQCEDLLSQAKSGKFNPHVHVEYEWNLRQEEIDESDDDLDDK
LEDGF integ inh – blockers of LEDGF/p75-dependent integrase strand transfer – biochemical, TR-FRET, high throughput, primary screen. HIV-1 integrase (with human LEDGF/p75). TR-FRET IN-LEDGF/p75 DNA integration, Eu/Cy5. inhibition, % at 3.7 µM. hit rate 0.64% among 370,000;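 active means inhibition above the screen-wide mean plus 3 SD, cut at about 13% in these data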;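 further: signal is the Cy5 over europium emission ratio at 671 and 618 nm; 0% = plate median of compound wells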
TDP2 inh – human TDP2 enzyme inhibitors, primary screen, biochemical, epi absorbance, recombinant enzyme. hit rate 0.34% among 370,000. AID 720702, 2013. inhibition, % at 12.8 µM. Tyrosyl-DNA phosphodiesterase 2 (Homo sapiens), O95551. T5PNP hydrolysis, p-nitrophenol absorbance 415 nm;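 active means inhibition above the mean of all tested compounds plus 3 SD, set per campaign, cut at about 25% in these data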;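 further: 0% = DMSO with enzyme and 100% = buffer with substrate but no TDP2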
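Test system: Human TDP2 enzyme | Reagent: 5 mM T5PNP | Compound dosing: 12.8 µM single point, 1% DMSO | Incubation: Enzyme reaction with compound for 2 h at 37 °C | Technique: p-Nitrophenol epi absorbance | Read-out: % inhibition relative to enzyme-containing and enzyme-free wells | Benchmarks: High control without enzyme, low control DMSO plus TDP2 | Replicates: Singlicate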
ARFGAP1 inhibitor – inhibitors of rat ARFGAP1 GAP activity, primary screen, biochemical, fluorescence polarization, GDP tracer; ADP-ribosylation factor GTPase-activating protein 1 (Rattus norvegicus), Q62848; Arfgap1-stimulated ARF1 GTP hydrolysis, GDP FP detection; inhibition, % at 16.5 µM; hit rate 0.26% among 360,000; AID 651572, 2012;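 active means inhibition above a per-plate limit, mean inhibition of low control wells plus 3 SD, cut at about 25% in these data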;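 further: 0% = DMSO wells with enzyme and 100% = wells lacking Arfgap1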
Target sequence (Q62848 1-136 limits assumed): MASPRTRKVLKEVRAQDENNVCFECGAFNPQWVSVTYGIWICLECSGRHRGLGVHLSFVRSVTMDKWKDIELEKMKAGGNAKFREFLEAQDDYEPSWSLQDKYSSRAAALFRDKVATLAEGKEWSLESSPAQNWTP
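Material: rat Arfgap1 catalytic domain, aa 1-136; also added: human ARF1(Δ1-17)-GTP substrate; compound dosing: one concentration, 16.5 µM, DMSO 1.26%; incubation: GTP hydrolysis reaction 2 h at 25 °C; measured by: Tracer-displacement fluorescence polarization with EDTA stop, 620/688 nm; evaluation: % inhibition from polarization; repeats: one replicate per compound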
UHRF1 DNA bind – UHRF1 methylated DNA binding inhibitors, counter-screen for MBD2 inhibitor project, biochemical, TR-FRET, human UHRF1; hit rate 25% among 1,000; UHRF1 binding to methylated oligonucleotide; inhibition, % at 4.4 µM; shares compounds with MBD2 inh; in the data active means inhibition above about 21%;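 further: UHRF1 SRA domain binding a labeled hemimethylated CpG hairpin DNA; 0% = vehicle only and 100% = reference inhibitor with vehicle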
MBD2 confirm – inhibitors of MBD2 binding to methylated DNA, confirmation, biochemical, TR-FRET, DNA-binding domain, human. hit rate 26% among 1,000. TR-FRET MBD2-DBD binding to methylated oligonucleotide. AID 720531, 2013. inhibition, % at 4.4 µM. shares compounds with MBD2 inh
TDP2 inh conf – human TDP2 enzyme inhibitors, retest, confirmation, biochemical, epi absorbance, recombinant enzyme; shares compounds with TDP2 inh; inhibition, % at 12.8 µM; hit rate 22% among 1,100; absorbance read-out; AID 743263, 2014; in the data active means inhibition above about 25%;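 further: 0% = vehicle with enzyme and 100% = no enzyme buffer only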
IN multimer up – HIV-1 IN multimer formation enhancers, counter-screen for LEDGF/p75 integration inhibitor project, biochemical, TR-FRET | shares compounds with LEDGF integ inh | TR-FRET HIV-1 integrase multimerization | activation, % at 7.7 µM | hit rate 17% among 2,000 | AID 1053131, 2014; in the data active means activation above about 8.9%
TRFRET interf – TR-FRET optical interference artefacts, confirmation, artefact control for LEDGF/p75-dependent integration inhibitor project, biochemical, HIV-1 IN multimerization; inhibition, % at 7.7 µM; AID 1053135, 2014; shares compounds with LEDGF integ inh; 2,000 tested, under 10 active; TR-FRET optical interference counterscreen;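 active means inhibition above the mean over all tested compounds plus 3 SD, which no compound reached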;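 further: 0% = integrase with antibodies and DMSO and 100% = antibodies without integrase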
LEDGF integ conf – inhibitors of HIV-1 IN-LEDGF/p75 DNA integration, confirmation, biochemical, TR-FRET; inhibition, % at 3.7 µM; AID 1053136, 2014; hit rate 36% among 2,000; TR-FRET LEDGF/p75-dependent HIV-1 integration; shares compounds with LEDGF integ inh
Starred values were filed as active, the others as inactive; x = not tested or not shown. This is a sample that favours compounds with a hit; in the whole collection about 2% have one here. Unless noted, no stated cut-off is given here; in the data, active means inhibition above about 14%; inactive means the rest.

SMILES	UHRF1 binding	MBD2 inh	ASAP1 inh	LEDGF integ inh	TDP2 inh	ARFGAP1 inhibitor	UHRF1 DNA bind	MBD2 confirm	TDP2 inh conf	IN multimer up	TRFRET interf	LEDGF integ conf
Cc1cccc2nc(-c3ccccc3)c(-c3ccc(CN4CCC(n5c(=O)[nH]c6cc(Cl)ccc65)CC4)cc3)nc12	1	5	4	-4	4	-2	x	x	x	x	x	x
O=[N+]([O-])c1cc(S(=O)(=O)c2ccc(O)c([N+](=O)[O-])c2)ccc1O	42*	3	-4	17*	-17	4	x	x	x	28*	-141	27*
O=C1NC(=S)N(c2ccccc2)C(=O)/C1=C/c1ccco1	91*	58*	-12	54*	7	-10	100*	89*	x	14*	-49	73*
CC[n+]1c(-c2ccccc2)c2cc(N)ccc2c2ccc(N)cc21	72*	70*	4	42*	34*	-5	77*	80*	22	7	-33	70*
CC1=C[C@@H]2c3cccc4[nH]cc(c34)C[C@H]2N(C)C1	8	-1	3	2	17	1	x	x	x	x	x	x
CN(C)c1ccc(/C=C2/C(=O)NC(=O)N(Cc3ccco3)C2=O)cc1	68*	15*	-10	66*	15	-3	25*	11	x	2	-12	14*
O=c1[nH]c(=O)n(-c2cccc(F)c2)c(O)c1/C=C1\C=Nc2ccccc21	22*	12	6	5	32*	1	x	x	14	x	x	x
COc1cc(C(c2c(C)[nH]n(-c3ccccc3)c2=O)c2c(C)[nH]n(-c3ccccc3)c2=O)cc(OC)c1OC	18	14*	9	43*	90*	22	3	2	56*	3	-12	5
CCN(CC)c1ccc(/C=C2/C(=O)NC(=O)N(Cc3ccco3)C2=O)cc1	72*	18*	6	71*	17	3	29*	14*	x	6	-29	30*
Cc1ccc(/C=C2/C(=O)NC(=O)N(CCc3ccc(F)cc3)C2=O)o1	-7	-2	4	-2	-2	-2	x	x	x	x	x	x
COC(=O)C(O)(c1c[nH]c2ccccc12)C(F)(F)F (stereo not drawn)	-2	0	1	-2	6	0	x	x	x	x	x	x
Cc1cc(C)cc(N2C(=O)NC(=O)/C(=C\c3cccn3-c3ccccc3)C2=O)c1	6	-6	-1	0	8	1	x	x	x	x	x	x
C[C@@H]1CN([C@@H](C)CO)C(=O)CCCn2nncc2CO[C@@H]1CN(C)C(=O)Oc1cccc2ccccc12	-2	2	1	2	-5	-4	x	x	x	x	x	x
CC(C)N1C(=O)/C(=C/C=C/c2ccco2)C(=O)N(Cc2ccco2)C1=O	50*	19*	14	69*	2	14	19	11	x	-1	3	51*
CS(=O)(=O)N1Cc2cc(Br)ccc2-n2nncc2C1	0	-5	4	1	1	0	x	x	x	x	x	x
COc1cc2c(cc1OC)-c1c3c(cc4c1[C@@H](C2)N(C)CC4)OCO3	50*	46*	12	16*	56*	-13	30*	20*	52*	5	-17	8
Clc1ccc(CNCCc2ccc3c(c2)OCO3)cc1	-1	0	7	3	8	10	x	x	x	x	x	x
CCCCn1nnnc1C(CCc1ccccc1)N1CCC(n2c(=O)[nH]c3ccccc32)CC1 (stereo not drawn)	1	8	10	20*	4	-2	x	x	x	0	0	-3
O=C1NC(=O)[C@]2(Cc3ccccc3N3CCN(c4ccccc4)CC32)C(=O)N1c1ccccc1 (stereo partly drawn)	1	-1	9	6	-20	6	x	x	x	x	x	x
O=C1NC(=O)N(CCc2ccc(F)cc2)C(=O)/C1=C/c1ccco1	97*	74*	0	80*	14	-8	23*	16*	x	8	-31	16*
COc1ccccc1/C=C1\C(=O)NC(=S)N(c2ccccc2)C1=O	1	-2	-16	5	-10	9	x	x	x	x	x	x
CC(C)(C)C(=O)N1Cc2cc(N3CCOCC3)ccc2-n2nncc2C1	1	-5	11	-3	2	6	x	x	x	x	x	x
O=C1NC(=S)NC(=O)C1=Cc1cccn1-c1ccc(O)cc1	32*	14*	2	33*	-3	9	41*	24*	x	10*	-50	73*
O=C1NC(=O)N(Cc2ccccc2)C(=O)/C1=C/C=C/c1ccco1	8	-2	8	29*	9	1	x	x	x	0	1	30*
Cc1ccc2nc(-c3ccc(CN4CCC(n5nnc6ccccc65)CC4)cc3)c(-c3ccccc3)nc2c1	-4	2	13	5	-4	12	x	x	x	x	x	x
Cc1ccc(N2Cc3ccccc3-n3nncc3C2)cc1	0	-7	20	13	0	4	x	x	x	x	x	x
CCCCn1nnnc1C(CCSC)N1CCC(n2c(=O)[nH]c3ccccc32)CC1 (stereo not drawn)	1	-2	-9	-4	-3	11	x	x	x	x	x	x

Screens: PubChem BioAssay, The Scripps Research Institute Molecular Screening Center
